Experimental data taken from ChEMBL document CHEMBL1125864, “Folate analogues. 35. Synthesis and biological evaluation of 1-deaza, 3-deaza, and bridge-elongated analogues of N10-propargyl-5,8-dideazafolic acid” (J Med Chem, 1991).

Key:
Thymidylate synthase [1] = molecular target: Thymidylate synthase (Homo sapiens, UniProt P04818); experiment: Compound was evaluated for the inhibition of human Thymidylate Synthase; details: read-out: I50
MCF7 = experiment: Compound was evaluated for inhibition of tumor cell growth in MCF-7 cell line; type: functional, cell-based; details: Homo sapiens, read-out: I50
Summary of the method: (§1)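 Cells were grown in folate-free RPMI 1640 with 10% dialyzed FCS and 20 nM leucovorin, seeding SW480 at 8000 and MCF-7 at 10000 cells/well. After 24 h at 37 °C and 5% CO₂, drug diluted in leucovorin-free medium was added to triplicate wells for 96 h. Growth was read by MTT reduction (1 h), followed by DMSO solubilization and absorbance.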

SW480 = experiment: Compound was evaluated for inhibition of tumor cell growth in SW/480 cell line; type: functional, cell-based; details: Homo sapiens, read-out: I50; summary of the method: as §1
[2] = It is the ratio of relative maximum velocity to that of apparent kinetic constant
MOLT-4 = experiment: Compound was evaluated for inhibition of MTX influx into MOLT-4 cells; type: functional, cell-based; details: Homo sapiens, read-out: I50
Summary of the method: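 MOLT-4 cells were grown in folate-free RPMI-1640 with 10% dialyzed FCS and 20 nM leucovorin, then resuspended in pH 7.4 Tris/bicarbonate buffer with 10 mM DTT at 37 °C. Test compound was added with TLC-purified ³H-MTX at t = 0. Timed aliquots were spun through 1-bromododecane, and pellets were NaOH-extracted and scintillation counted. Rates came from 4–5 linear points at ≤10 min.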

Manca = experiment: Compound was evaluated for inhibition of tumor cell growth in Manca human lymphoma cell line; type: functional, cell-based; details: read-out: I50
Thymidylate synthase [3] = molecular target: Thymidylate synthase (Escherichia coli, UniProt C3SWJ7); experiment: Compound was evaluated for the inhibition of Escherichia coli Thymidylate Synthase; details: read-out: I50
[4] = substrate: C#CCN(Cc1ccc(C(=O)NC(CCC(=O)O)C(=O)O)cc1)Cc1ccc2nc(C)nc(O)c2c1; experiment: Relative maximum velocity of Folyl-polyglutamate synthase (relative to control of 50 uM aminopterin); details: Sus scrofa
Summary of the method: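 Substrate activity was measured with partially purified hog liver FPGS, following an earlier published method. Vmax is expressed relative to a control of 50 μM aminopterin that was run in every experiment. Where activity was weak, relative velocity was reported at 200 μM substrate.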

Sequence of Thymidylate synthase (Homo sapiens, UniProt P04818) (P04818 whole entry): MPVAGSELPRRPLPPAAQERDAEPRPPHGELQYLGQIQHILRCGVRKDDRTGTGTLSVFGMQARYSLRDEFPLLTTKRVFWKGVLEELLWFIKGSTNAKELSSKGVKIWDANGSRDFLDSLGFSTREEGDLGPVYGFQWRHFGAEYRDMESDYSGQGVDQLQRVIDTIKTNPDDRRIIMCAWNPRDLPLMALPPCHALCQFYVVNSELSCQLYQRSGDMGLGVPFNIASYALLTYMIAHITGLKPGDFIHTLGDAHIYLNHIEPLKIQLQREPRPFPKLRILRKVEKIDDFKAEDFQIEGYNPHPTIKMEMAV
Sequence of Thymidylate synthase (Escherichia coli, UniProt C3SWJ7) (C3SWJ7 whole entry): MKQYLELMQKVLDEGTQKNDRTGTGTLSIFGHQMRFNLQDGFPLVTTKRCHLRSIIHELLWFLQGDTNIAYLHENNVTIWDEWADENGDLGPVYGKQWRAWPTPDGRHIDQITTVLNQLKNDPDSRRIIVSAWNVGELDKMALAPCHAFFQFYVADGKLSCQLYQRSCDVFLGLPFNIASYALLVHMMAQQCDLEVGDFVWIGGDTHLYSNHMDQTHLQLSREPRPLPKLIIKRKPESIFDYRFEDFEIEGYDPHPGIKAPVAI

| Molecule | IC50 (Thymidylate synthase [1]) | IC50 (MCF7) | IC50 (SW480) | Ratio [2] | IC50 (MOLT-4) | IC50 (Manca) | IC50 (Thymidylate synthase [3]) | Vmax [4] |
| --- | --- | --- | --- | --- | --- | --- | --- | --- |
| C#CCN(Cc1ccc(C(=O)NC(CCC(=O)O)C(=O)O)cc1)Cc1ccc2ccnc(O)c2c1 (stereo unspecified) | 0.74 µM | 22 µM | > 100 µM | 0.38 | 4.5 µM | 9 µM | – | – |
| C#CCN(Cc1ccc2nc(C)nc(O)c2c1)c1ccc(C(=O)NC(CCC(=O)O)C(=O)O)cc1 (stereo unspecified) | 0.01 µM | 0.007 µM | 0.05 µM | 1.33 | 1.5 µM | 0.013 µM | 0.045 µM | – |
| C#CCN(Cc1ccc(C(=O)NC(CCC(=O)O)C(=O)O)cc1)Cc1ccc2c(c1)C(=O)CC(C)=N2 (stereo unspecified) | 1.4 µM | – | > 50 µM | – | – | > 600 µM | – | – |
| Nc1nc(=O)c2nc(CNc3ccc(C(=O)N[C@@H](CCC(=O)O)C(=O)O)cc3)cnc2[nH]1 [FOLIC ACID] | – | – | – | 0.77 | > 100 µM | – | – | – |
| CN(Cc1cnc2nc(N)nc(N)c2n1)c1ccc(C(=O)N[C@@H](CCC(=O)O)C(=O)O)cc1 [METHOTREXATE] | – | – | – | – | 1.4 µM | – | – | – |
| C#CCN(Cc1ccc(C(=O)NC(CCC(=O)O)C(=O)O)cc1)Cc1ccc2nc(N)nc(O)c2c1 (stereo unspecified) | 31 µM | > 100 µM | > 100 µM | 1.9 | – | > 80 µM | 201 µM | – |
| C#CCN(Cc1ccc2[nH]c(N)nc(=O)c2c1)c1ccc(C(=O)NC(CCC(=O)O)C(=O)O)cc1 (stereo unspecified) | – | 0.8 µM | 0.8 µM | – | 28 µM | 0.56 µM | – | – |
| Nc1nc(=O)c2c([nH]1)NCC(CNc1ccc(C(=O)N[C@H](CCC(=O)O)C(=O)O)cc1)N2C=O (stereo partly specified) | – | – | – | – | 3.5 µM | – | – | – |
| C#CCN(Cc1ccc2c(c1)C(=O)N[C@H](C)N2)c1ccc(C(=O)NC(CCC(=O)O)C(=O)O)cc1 (stereo partly specified) | 0.43 µM | – | 0.6 µM | – | – | – | 1.5 µM | – |
| Nc1nc(O)c2c(n1)NCC(CNc1ccc(C(=O)N[C@@H](CCC(=O)O)C(=O)O)cc1)N2 (stereo partly specified) | – | – | – | 32.1 | – | – | – | – |
| C#CCN(Cc1ccc(C(=O)NC(CCC(=O)O)C(=O)O)cc1)Cc1ccc2nc(C)nc(O)c2c1 (stereo unspecified) | 83 µM | > 100 µM | > 100 µM | 2.01 | 7 µM | – | 515 µM | – |
| C#CCN(Cc1ccc2c(c1)C(=O)C[C@H](C)N2)c1ccc(C(=O)NC(CCC(=O)O)C(=O)O)cc1 (stereo partly specified) | 24 µM | > 100 µM | > 100 µM | – | 4.5 µM | – | 1.88 µM | – |
| Folylpolyglutamate synthase, mitochondrial (Homo sapiens), Q05932 (protein) MSRARSHLRAALFLAAASARGITTQVAARRGLSAWPVPQEPSMEYQDAVRMLNTLQTNAGYLEQVKRQRGDPQTQLEAMELYLARSGLQVEDLDRLNIIHVTGTKGKGSTCAFTECILRSYGLKTGFFSSPHLVQVRERIRINGQPISPELFTKYFWRLYHRLEETKDGSCVSMPPYFRFLTLMAFHVFLQEKVDLAVVEVGIGGAYDCTNIIRKPVVCGVSSLGIDHTSLLGDTVEKIAWQKGGIFKQGVPAFTVLQPEGPLAVLRDRAQQISCPLYLCPMLEALEEGGPPLTLGLEGEHQRSNAALALQLAHCWLQRQDRHGAGEPKASRPGLLWQLPLAPVFQPTSHMRLGLRNTEWPGRTQVLRRGPLTWYLDGAHTASSAQACVRWFRQALQGRERPSGGPEVRVLLFNATGDRDPAALLKLLQPCQFDYAVFCPNLTEVSSTGNADQQNFTVTLDQVLLRCLEHQQHWNHLDEEQASPDLWSAPSPEPGGSASLLLAPHPPHTCSASSLVFSCISHALQWISQGRDPIFQPPSPPKGLLTHPVAHSGASILREAAAIHVLVTGSLHLVGGVLKLLEPALSQ | – | – | – | – | – | – | – | 138% |
